The IC50 is the concentration that inhibits the measured activity by half. What is called clearance is the rate of elimination divided by the concentration. Broadly, the Tmax is the time at which the peak concentration occurs. A word on the bioavailability: it is dose-corrected exposure relative to a reference, in per cent. Broadly, the Cmax is the peak of the concentration-time curve. One may read the half-life as the time needed for the level to fall by half in the phase considered. The term solubility denotes the dissolved amount per volume that the medium holds.

This note sets out measurements from ChEMBL document CHEMBL4725355, “Design, Synthesis, and Preclinical Evaluation of 3-Methyl-6-(5-thiophenyl)-1,3-dihydro-imidazo[4,5-b]pyridin-2-ones as Selective GluN2B Negative Allosteric Modulators for the Treatment of Mood Disorders” (J Med Chem, 2020).

The nature of series [1]: Negative allosteric modulation of human GluN1a/GluN2A receptor expressed in CHO cells assessed as inhibition of glutamate and glycine-induced calcium flux preincubated for 5 mins followed by glutamate and glycine addition and measured after 5 mins by calcium 5 dye based FLIPR assay. The format is cell-based. The gist of the method:
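Tet-On CHO T-Rex cells expressing hGluN1a with GluN2A, 2B, 2C or 2D, plated at 20,000 cells/well and induced 24 h before the assay in the presence of ketamine. Cells loaded 1 h at room temperature with Calcium 5 dye, pH 7.4 HEPES buffer. Compound added 5 min, then glutamate (~EC80) plus 10 µM glycine for 5 min; FLIPR fluorescence normalized to control wells. Three independent runs in duplicate (two for some).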

Series [2] can be described thus: Drug level in Sprague-Dawley rat brain cerebellum at 0.03 mg/kg, iv after 60 min by LC-MS/MS analysis. The series is classed as ADME, organism-based. The settings on record: read-out: Drug uptake. The gist of the method: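 Single i.v. dose of 0.03 mg/kg in 50% (w/v) PEG/water, pH 7.4; rats n=3 per group, killed at 5, 10, 30, 60 and 120 min. Cerebellum, cortex, striatum and hippocampus dissected, weighed and homogenized; drug quantified by LC-MS/MS and normalized to tissue weight. P<0.05 taken as significant versus cerebellum.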

For series [3], the target named is T1, Cytochrome P450 2C8 (Homo sapiens, UniProt P10632).
T1 sequence (P10632 whole entry): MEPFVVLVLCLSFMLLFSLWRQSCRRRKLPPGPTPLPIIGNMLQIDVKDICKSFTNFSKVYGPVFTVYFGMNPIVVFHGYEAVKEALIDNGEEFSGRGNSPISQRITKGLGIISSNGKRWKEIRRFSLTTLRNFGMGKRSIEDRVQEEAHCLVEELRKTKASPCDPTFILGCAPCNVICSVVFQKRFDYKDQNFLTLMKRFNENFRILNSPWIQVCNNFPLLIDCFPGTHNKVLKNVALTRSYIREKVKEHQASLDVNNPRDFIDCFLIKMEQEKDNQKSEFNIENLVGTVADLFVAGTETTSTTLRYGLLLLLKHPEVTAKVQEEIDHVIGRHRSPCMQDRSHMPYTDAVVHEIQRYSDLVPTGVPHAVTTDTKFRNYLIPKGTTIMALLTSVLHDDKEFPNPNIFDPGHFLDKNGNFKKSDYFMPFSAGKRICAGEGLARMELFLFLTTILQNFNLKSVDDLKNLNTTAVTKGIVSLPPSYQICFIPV
The experiment in a line: Inhibition of CYP2C8 in human liver microsomes using amodiaquine as substrate measured after 15 mins by LC-MS/MS analysis. The format is ADME. The gist of the method:
(§1)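 Human liver microsomes incubated with isoform-specific probe substrates and the test compound at concentrations up to 20 µM. IC50 derived from inhibition of metabolite formation; mean of two independent experiments, with known specific inhibitors as positive controls.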

The target in series [4] is Cytochrome P450 3A4 (Homo sapiens, UniProt P08684). The experiment in a line: Inhibition of CYP3A4 in human liver microsomes using midazolam as substrate measured after 15 mins by LC-MS/MS analysis. The series is classed as ADME. The method in brief:
as §1
(In general: Liver microsomes are vesicles of endoplasmic reticulum, rich in cytochrome P450 enzymes.)

The nature of series [5]: Clearance in dog at 0.1 mg/kg, iv by LC-MS/MS analysis. The settings on record: in vivo. The series is classed as ADME, organism-based, Canis lupus familiaris.
Series [6] in a line: Tmax in dog at 0.5 mg/kg, po by LC-MS/MS analysis. The format is ADME, organism-based, Canis lupus familiaris. The settings on record: in vivo.
Series [7] in a line: Oral bioavailability in monkey at 0.5 mg/kg by LC-MS/MS analysis. The format is ADME, organism-based, Macaca mulatta. The settings on record: rhesus monkey, in vivo.
The nature of series [8]: Cmax in monkey at 0.5 mg/kg, po by LC-MS/MS analysis. The settings on record: rhesus monkey, in vivo. The format is ADME, organism-based, Macaca mulatta. Further details: route oral, dose 0.5 mg/kg.
Series [9] in a line: Half life in mouse at 2.5 mg/kg, po by LC-MS/MS analysis. The series is classed as ADME, organism-based. The settings on record: in vivo.
A short description of series [10]: Solubility of compound in 30% sulfobutylether-beta-cyclodextrin. The format is physicochemical. The gist of the method:
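Solubility of the compound assessed in dosing excipients, including 30% SBE-β-CD, 50% PEG-400 and 20% HP-β-CD. The aim was a solution usable for rat dosing; the 20% HP-β-CD formulation was checked for a 0.1 mg/mL solution to support a 0.5 mg/kg dose.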

Series [11] can be described thus: Cmax in Sprague-Dawley rat at 125 mg/kg, po administered via gavage after 24 hrs using HPMC formulation by LC-MS/MS analysis. The series is classed as ADME, organism-based. Further details: route oral, time 24 hrs, dose 125 mg/kg. The settings on record: in vivo. The method in brief:
(§2)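 Single oral gavage dose to male Sprague Dawley rats, 3 per dose level. Vehicles were a standard suspension in 5% HPMC (125, 250, 500 or 1000 mg/kg) or a nanosuspension (API:polymer 4:1), with stock diluted in vehicle on the day of dosing (100, 250 or 500 mg/kg). Blood was sampled at time points from 0.5 to 24 h.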

The nature of series [12]: Cmax in Sprague-Dawley rat at 250 mg/kg, po administered via gavage after 24 hrs using HPMC formulation by LC-MS/MS analysis. The series is classed as ADME, organism-based. Further details: route oral, time 24 hrs, dose 250 mg/kg. The settings on record: in vivo. The method in brief: as §2
The target in series [13] is T2, Aryl hydrocarbon receptor (Homo sapiens, UniProt P35869).
T2 sequence (P35869 whole entry): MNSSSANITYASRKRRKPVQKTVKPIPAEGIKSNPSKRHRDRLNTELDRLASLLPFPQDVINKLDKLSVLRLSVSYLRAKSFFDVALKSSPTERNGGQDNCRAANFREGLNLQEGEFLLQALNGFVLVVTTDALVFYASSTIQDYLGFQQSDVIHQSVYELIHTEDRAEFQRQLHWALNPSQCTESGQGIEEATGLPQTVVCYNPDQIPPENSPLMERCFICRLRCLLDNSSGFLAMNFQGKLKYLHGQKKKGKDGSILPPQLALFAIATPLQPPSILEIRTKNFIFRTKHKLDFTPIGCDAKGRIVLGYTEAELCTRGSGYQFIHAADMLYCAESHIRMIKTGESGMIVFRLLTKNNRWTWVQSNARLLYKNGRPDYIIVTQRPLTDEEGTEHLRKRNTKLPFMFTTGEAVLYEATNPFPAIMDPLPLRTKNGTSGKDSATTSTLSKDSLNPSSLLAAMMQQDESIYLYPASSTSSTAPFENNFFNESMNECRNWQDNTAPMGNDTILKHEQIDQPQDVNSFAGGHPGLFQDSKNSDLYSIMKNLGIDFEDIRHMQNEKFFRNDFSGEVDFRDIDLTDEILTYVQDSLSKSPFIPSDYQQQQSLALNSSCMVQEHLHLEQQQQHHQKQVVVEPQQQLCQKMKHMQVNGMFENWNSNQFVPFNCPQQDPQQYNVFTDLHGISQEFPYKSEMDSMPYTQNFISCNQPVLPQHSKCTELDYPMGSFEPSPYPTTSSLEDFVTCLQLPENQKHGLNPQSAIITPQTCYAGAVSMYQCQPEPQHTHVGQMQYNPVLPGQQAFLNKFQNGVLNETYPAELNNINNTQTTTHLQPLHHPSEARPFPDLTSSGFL
Briefly: Activation of human AHR expressed in human 1A2-DRE cells assessed as induction of CYP1A by luciferase reporter gene assay relative to control. The format is ADME, cell-based. The method in brief:
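Luciferase reporter lines were used. DPX2 is HepG2 carrying human PXR plus a CYP3A4 promoter-luciferase construct. 1A2-DRE carries human AhR plus a CYP1A2 promoter with 3 DRE copies. Luminescence was read with ONE-Glo. Activation was expressed relative to rifampicin (PXR) or omeprazole (AhR).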

A short description of series [14]: Solubility of compound in FASSIF at pH 6.8 measured after 3 days. The format is physicochemical. The settings on record: time 3 day. The method in brief:
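Solubility in aqueous buffer at pH 2 and pH 7, and in simulated gastric and intestinal fluids.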

SMILES strings stand for the structures. ≈ marks a conversion by molar mass, not a printed value.

Cytochrome P450 3A4, sequence (P08684 whole entry): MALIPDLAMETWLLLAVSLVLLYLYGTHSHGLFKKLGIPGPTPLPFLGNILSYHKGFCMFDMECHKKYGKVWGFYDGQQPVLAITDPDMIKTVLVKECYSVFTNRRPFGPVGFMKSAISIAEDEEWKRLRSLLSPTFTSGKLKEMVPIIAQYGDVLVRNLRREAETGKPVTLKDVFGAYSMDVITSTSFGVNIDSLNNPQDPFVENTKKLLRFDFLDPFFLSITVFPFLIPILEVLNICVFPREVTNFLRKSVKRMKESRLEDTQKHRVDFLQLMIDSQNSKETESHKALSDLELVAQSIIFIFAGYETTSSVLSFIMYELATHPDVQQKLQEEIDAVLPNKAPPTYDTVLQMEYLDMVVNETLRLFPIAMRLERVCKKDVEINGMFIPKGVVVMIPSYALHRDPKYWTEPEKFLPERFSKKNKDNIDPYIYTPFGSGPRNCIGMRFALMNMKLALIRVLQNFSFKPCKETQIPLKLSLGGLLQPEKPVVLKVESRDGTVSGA

For the compound `Cn1c(=O)n(CC(=O)N2CCC2)c2cc(-c3ccc(C(F)(F)F)s3)cnc21`, the IC50 is > 10 µM in series [1], > 50 µM in series [3] and > 50 µM in series [4]. The concentration at 1 h in series [2] is 11.9 ng/mL. The compound further came in with a clearance in [5] of 17 mL/min/kg. Moreover, the Tmax in series [6] is 0.25 h. Moreover, the bioavailability in series [7] amounted to 41%. Moreover, the highest concentration (Cmax) in [8] was found to be 167 ng/mL; in series [11] it was 4240 ng/mL; in [12], 5480 ng/mL. In series [9], this compound showed a half-life of 2.4 h. In addition, the solubility in series [10] was < 1000 µg/mL. The Activity in [13] is < 20%. The compound further returned a solubility at 72 h in series [14] of 8.4 µM (≈ 3.33 µg/mL).
